ChEMBL document CHEMBL1764976, “Small molecule inhibitors of retinoic acid 4-hydroxylase (CYP26): synthesis and biological evaluation of imidazole methyl 3-(4-(aryl-2-ylamino)phenyl)propanoates” (J Med Chem, 2011)
The source made the active and inactive calls. No cut-off for these calls is given here.

Tests used:
Cytochrome P450 26A1 = biological target: T1, Cytochrome P450 26A1 (Homo sapiens, UniProt O43174); experiment: Inhibition of CYP26A1 in human MCF7 cell microsomes using [3H]ATRA after 1 hr by scintillation counting; set-up: species or system Microsome
T1 sequence (O43174 whole entry): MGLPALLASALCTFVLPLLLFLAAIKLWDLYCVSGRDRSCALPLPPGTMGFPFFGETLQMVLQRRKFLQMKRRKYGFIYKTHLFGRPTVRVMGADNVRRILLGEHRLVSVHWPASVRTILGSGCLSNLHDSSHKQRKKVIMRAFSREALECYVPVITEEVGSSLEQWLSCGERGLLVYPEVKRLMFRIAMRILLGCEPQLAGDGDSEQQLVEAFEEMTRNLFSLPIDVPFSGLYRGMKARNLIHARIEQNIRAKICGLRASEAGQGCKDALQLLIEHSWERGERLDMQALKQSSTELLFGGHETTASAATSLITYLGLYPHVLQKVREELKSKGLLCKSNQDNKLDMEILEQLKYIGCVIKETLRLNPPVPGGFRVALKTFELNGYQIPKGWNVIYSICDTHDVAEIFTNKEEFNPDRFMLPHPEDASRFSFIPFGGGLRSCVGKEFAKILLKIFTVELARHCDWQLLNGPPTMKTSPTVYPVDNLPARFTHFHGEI
How it was run: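 Cell-free assay on MCF7 CYP26A1 microsomes with [11,12-3H]all-trans-retinoic acid as substrate. IC50 taken from the best fit of a four-point dose-response curve.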

CYP2C9 = CYP2C9 (Homo sapiens, UniProt P11712); experiment: Inhibition of CYP2C9 in human liver microsomes at 0.4 uM; format: ADME, Microsome
CYP2C9, sequence (P11712 whole entry): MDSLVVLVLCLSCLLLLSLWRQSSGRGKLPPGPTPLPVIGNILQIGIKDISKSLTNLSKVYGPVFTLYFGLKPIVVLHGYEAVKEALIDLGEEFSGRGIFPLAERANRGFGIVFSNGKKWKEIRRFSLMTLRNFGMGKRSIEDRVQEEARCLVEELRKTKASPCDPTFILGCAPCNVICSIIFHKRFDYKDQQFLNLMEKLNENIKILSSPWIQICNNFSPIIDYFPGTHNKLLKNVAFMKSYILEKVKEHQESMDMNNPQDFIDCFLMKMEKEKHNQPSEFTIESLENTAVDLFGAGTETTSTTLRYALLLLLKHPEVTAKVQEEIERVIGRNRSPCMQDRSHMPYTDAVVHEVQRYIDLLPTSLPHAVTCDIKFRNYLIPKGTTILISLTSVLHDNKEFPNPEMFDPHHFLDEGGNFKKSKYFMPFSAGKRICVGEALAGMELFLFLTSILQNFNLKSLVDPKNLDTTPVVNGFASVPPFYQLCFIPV

CYP1A2 = biological target: T2, CYP1A2 (Homo sapiens, UniProt P05177); experiment: Inhibition of CYP1A2 in human liver microsomes at 0.4 uM; format: ADME, Microsome
T2 sequence (P05177 whole entry): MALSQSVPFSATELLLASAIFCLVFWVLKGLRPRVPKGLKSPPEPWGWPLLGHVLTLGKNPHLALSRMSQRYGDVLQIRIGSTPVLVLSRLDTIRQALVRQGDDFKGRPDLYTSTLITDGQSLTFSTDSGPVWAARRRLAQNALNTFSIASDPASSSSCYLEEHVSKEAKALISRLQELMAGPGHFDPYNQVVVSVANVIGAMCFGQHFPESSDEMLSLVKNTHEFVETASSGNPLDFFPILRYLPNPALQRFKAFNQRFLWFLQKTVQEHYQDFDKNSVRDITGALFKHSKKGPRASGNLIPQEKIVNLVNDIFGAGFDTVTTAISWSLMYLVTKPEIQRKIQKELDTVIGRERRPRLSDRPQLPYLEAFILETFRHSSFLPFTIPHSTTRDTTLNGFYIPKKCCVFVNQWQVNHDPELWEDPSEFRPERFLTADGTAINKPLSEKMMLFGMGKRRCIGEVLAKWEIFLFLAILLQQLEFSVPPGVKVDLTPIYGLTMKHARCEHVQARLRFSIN

CYP3A4 = CYP3A4 (Homo sapiens, UniProt P08684); experiment: Inhibition of CYP3A4 in human liver microsomes at 0.4 uM; format: ADME, Microsome
CYP3A4, sequence (P08684 whole entry): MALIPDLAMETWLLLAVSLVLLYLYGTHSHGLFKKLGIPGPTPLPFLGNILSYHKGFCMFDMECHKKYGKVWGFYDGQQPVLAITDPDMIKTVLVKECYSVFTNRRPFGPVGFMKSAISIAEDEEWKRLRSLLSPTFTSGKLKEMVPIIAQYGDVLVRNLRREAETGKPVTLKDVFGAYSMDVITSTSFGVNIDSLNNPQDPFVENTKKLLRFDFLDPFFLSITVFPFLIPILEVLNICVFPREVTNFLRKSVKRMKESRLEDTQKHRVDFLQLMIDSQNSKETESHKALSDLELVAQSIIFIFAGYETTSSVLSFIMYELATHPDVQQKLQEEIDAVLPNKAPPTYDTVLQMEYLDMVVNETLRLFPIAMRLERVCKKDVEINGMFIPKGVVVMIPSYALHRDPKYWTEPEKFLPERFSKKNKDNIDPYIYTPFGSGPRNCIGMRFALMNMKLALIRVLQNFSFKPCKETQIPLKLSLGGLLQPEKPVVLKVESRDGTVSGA

CYP2C19 = CYP2C19 (Homo sapiens, UniProt P33261); experiment: Inhibition of CYP2C19 in human liver microsomes at 0.4 uM; format: ADME, Microsome
CYP2C19, sequence (P33261 whole entry): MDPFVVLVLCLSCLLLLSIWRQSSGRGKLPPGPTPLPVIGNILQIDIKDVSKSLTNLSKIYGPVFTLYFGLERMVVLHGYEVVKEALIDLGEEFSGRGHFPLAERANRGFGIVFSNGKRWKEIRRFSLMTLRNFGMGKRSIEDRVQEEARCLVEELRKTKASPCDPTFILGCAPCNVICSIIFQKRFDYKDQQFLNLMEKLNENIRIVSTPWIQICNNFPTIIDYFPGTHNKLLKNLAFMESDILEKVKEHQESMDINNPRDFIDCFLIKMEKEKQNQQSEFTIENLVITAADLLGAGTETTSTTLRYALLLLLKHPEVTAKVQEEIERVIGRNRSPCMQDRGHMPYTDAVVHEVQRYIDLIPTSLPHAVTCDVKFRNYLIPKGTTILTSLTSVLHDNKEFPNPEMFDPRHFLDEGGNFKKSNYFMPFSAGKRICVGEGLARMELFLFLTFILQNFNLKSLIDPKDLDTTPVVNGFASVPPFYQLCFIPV

SH-SY5Y [1] = experiment: Induction of CYP26A1 mRNA expression in human SH-SY5Y cells at 1 uM after 72 hrs by RT-PCR analysis in presence of 0.1 uM of all-trans retinoic acid; format: functional
How it was run: (§1)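 SH-SY5Y cells exposed 72 h to test agent at 1 μM alone or with 0.1 μM ATRA. Total RNA extracted, reverse transcribed, and quantified by real-time PCR with TaqMan probes for CYP26A1 and β-actin. CYP26A1 was normalized to β-actin and reported as fold increase over cells given ATRA alone.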

CYP2D6 = CYP2D6 (Homo sapiens, UniProt P10635); experiment: Inhibition of CYP2D6 in human liver microsomes at 0.4 uM; format: ADME, Microsome
CYP2D6, sequence (P10635 whole entry): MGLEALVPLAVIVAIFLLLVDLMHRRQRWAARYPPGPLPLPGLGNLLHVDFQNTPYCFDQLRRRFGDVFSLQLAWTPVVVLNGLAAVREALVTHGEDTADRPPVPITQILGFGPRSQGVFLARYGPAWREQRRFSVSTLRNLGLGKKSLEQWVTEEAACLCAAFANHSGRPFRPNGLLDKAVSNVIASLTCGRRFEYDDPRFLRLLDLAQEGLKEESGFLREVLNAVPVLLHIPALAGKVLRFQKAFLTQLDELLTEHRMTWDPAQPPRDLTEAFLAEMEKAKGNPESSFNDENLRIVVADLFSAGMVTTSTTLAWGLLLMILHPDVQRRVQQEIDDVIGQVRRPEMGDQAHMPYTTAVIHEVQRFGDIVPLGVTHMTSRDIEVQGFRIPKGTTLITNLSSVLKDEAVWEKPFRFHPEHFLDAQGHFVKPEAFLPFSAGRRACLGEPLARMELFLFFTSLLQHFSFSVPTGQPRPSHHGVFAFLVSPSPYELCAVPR

SH-SY5Y [2] = experiment: Induction of CYP26A1 mRNA expression in human SH-SY5Y cells at 1 uM after 72 hrs by RT-PCR analysis; format: functional, cell-based; how it was run: as §1
Cytochrome P450 2D6 = Cytochrome P450 2D6 (Homo sapiens, UniProt P10635); experiment: Inhibition of CYP2D6 in human liver microsomes; format: ADME, Microsome
Cytochrome P450 2D6, sequence (P10635 whole entry): as above

Salmonella typhimurium [3] = experiment: Mutagenic activity in Salmonella Typhimurium TA100 by Ames test in presence of S9 mixture; format: toxicity, organism-based; settings: salmonella enterica subsp. enterica serovar typhimurium
How it was run: (§2)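 Ames screen with Salmonella typhimurium strains TA98 and TA100, run with and without S-9 mix.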

Salmonella typhimurium [4] = experiment: Mutagenic activity in Salmonella Typhimurium TA98 by Ames test in presence of S9 mixture; format: toxicity, organism-based; settings: salmonella enterica subsp. enterica serovar typhimurium; how it was run: as §2
Cytochrome P450 2C9 = Cytochrome P450 2C9 (Homo sapiens, UniProt P11712); experiment: Inhibition of CYP2C9 in human liver microsomes; format: ADME, Microsome
Cytochrome P450 2C9, sequence (P11712 whole entry): as the sequence (P11712 whole entry) above

Cytochrome P450 1A2 = biological target: T3, Cytochrome P450 1A2 (Homo sapiens, UniProt P05177); experiment: Inhibition of CYP1A2 in human liver microsomes; format: ADME, Microsome
T3 sequence (P05177 whole entry): T2 sequence (P05177 whole entry)

[5] = Half life in human liver microsomes; format: ADME, Microsome

COC(=O)[C@@H](C)[C@H](c1ccc(Nc2ccc3ccccc3c2)cc1)n1ccnc1 (relative stereo)
IC50 (Cytochrome P450 26A1): 140 nM

COC(=O)[C@H](C)[C@H](c1ccc(Nc2ccccc2)cc1)n1ccnc1 (relative stereo)
IC50 (Cytochrome P450 26A1): 26 nM

COC(=O)C(C)(C)C(c1ccc(Nc2cccc3ccccc23)cc1)n1ccnc1 (stereo not drawn)
inhibition at 0.4 µM (CYP2C9): 48%
inhibition at 0.4 µM (CYP1A2): 15%
inhibition at 0.4 µM (CYP3A4): 75%
inhibition at 0.4 µM (CYP2C19): 49%
Activity (SH-SY5Y [1]): Active
inhibition at 0.4 µM (CYP2D6): 53%
IC50 (Cytochrome P450 26A1): 6 nM

COC(=O)C(C)(C)C(c1ccc(Nc2ccc3cc(OC)ccc3c2)cc1)n1ccnc1 (stereo not drawn)
IC50 (Cytochrome P450 26A1): 8 nM

Clc1cccc(C(c2ccc3[nH]cnc3c2)n2ccnc2)c1 (stereo not drawn) [LIAROZOLE]
Activity (SH-SY5Y [2]): inactive
fold change (FC) (SH-SY5Y [1]): 2.3

COC(=O)C(C)(C)C(c1ccc(Oc2ccc3ccccc3c2)cc1)n1ccnc1 (stereo not drawn)
IC50 (Cytochrome P450 26A1): > 1000 nM

COC(=O)[C@H](C)[C@H](c1ccc(Nc2ccc3ccccc3c2)cc1)n1ccnc1 (relative stereo)
Activity (SH-SY5Y [1]): Active
IC50 (Cytochrome P450 26A1): 50 nM

COC(=O)C(C)(C)C(c1ccc(Nc2nc3ccccc3o2)cc1)n1ccnc1 (stereo not drawn)
inhibition at 0.4 µM (CYP2C9): 45%
inhibition at 0.4 µM (CYP1A2): 31%
inhibition at 0.4 µM (CYP3A4): 84%
inhibition at 0.4 µM (CYP2C19): 13%
Activity (SH-SY5Y [1]): Active
inhibition at 0.4 µM (CYP2D6): 55%
IC50 (Cytochrome P450 26A1): 10 nM

CCOc1ccc2ccccc2c1Nc1ccc(C(n2ccnc2)C(C)(C)C(=O)OC)cc1 (stereo not drawn)
IC50 (Cytochrome P450 26A1): 125 nM

COC(=O)C(C)(C)C(c1ccc(Nc2ccccc2)cc1)n1ccnc1 (stereo not drawn)
Activity (SH-SY5Y [1]): Active
IC50 (Cytochrome P450 26A1): 10 nM

COC(=O)[C@@H](C)[C@H](c1ccc(Nc2ccccc2)cc1)n1ccnc1 (relative stereo)
Activity (SH-SY5Y [1]): Active
IC50 (Cytochrome P450 26A1): 40 nM

COC(=O)C(C)(C)C(c1ccc(Nc2ccc3c(c2)OCO3)cc1)n1ccnc1 (stereo not drawn)
Activity (SH-SY5Y [1]): Active
IC50 (Cytochrome P450 26A1): 8 nM

COC(=O)C(C)(C)C(c1ccc(Nc2nc3ccccc3s2)cc1)n1ccnc1 (stereo not drawn)
inhibition at 0.4 µM (CYP2C9): 87%
inhibition at 0.4 µM (CYP1A2): 38%
inhibition at 0.4 µM (CYP3A4): 46%
inhibition at 0.4 µM (CYP2C19): 91%
inhibition at 0.4 µM (CYP2D6): 11%
IC50 (Cytochrome P450 26A1): 100 nM

COC(=O)C(C)(C)C(c1ccc(Nc2ccc3ccccc3c2)cc1)n1ccnc1 (stereo not drawn)
IC50 (Cytochrome P450 2D6): 600 nM
inhibition at 0.4 µM (CYP2C9): 41%
Activity (Salmonella typhimurium [3]): Non-toxic
Activity (Salmonella typhimurium [4]): Non-toxic
IC50 (Cytochrome P450 2C9): 1500 nM
inhibition at 0.4 µM (CYP1A2): 21%
IC50 (Cytochrome P450 1A2): 1200 nM
inhibition at 0.4 µM (CYP3A4): 60%
half-life [5]: 5 h
inhibition at 0.4 µM (CYP2C19): 11%
fold change (FC) (SH-SY5Y [1]): 5.8
inhibition at 0.4 µM (CYP2D6): 25%
IC50 (Cytochrome P450 26A1): 3 nM

COC(=O)C(C)(C)C(c1ccc(Nc2ccc(-c3ccccc3)cc2)cc1)n1ccnc1 (stereo not drawn)
IC50 (Cytochrome P450 26A1): 250 nM

COC(=O)C(C)(C)C(c1ccc(Nc2ccc3cc(O)ccc3c2)cc1)n1ccnc1 (stereo not drawn)
Activity (SH-SY5Y [1]): Active
IC50 (Cytochrome P450 26A1): 3 nM

C[C@H]([C@@H](c1ccc(Nc2nc3ccccc3s2)cc1)n1ccnc1)N(C)C
IC50 (Cytochrome P450 2D6): 3900 nM
IC50 (Cytochrome P450 2C9): 5900 nM
IC50 (Cytochrome P450 1A2): 8300 nM
Activity (SH-SY5Y [2]): inactive
fold change (FC) (SH-SY5Y [1]): 4.7
IC50 (Cytochrome P450 26A1): 10 nM

COC(=O)C(C)(C)C(c1ccc(Cc2ccc3ccccc3c2)cc1)n1ccnc1 (stereo not drawn)
IC50 (Cytochrome P450 26A1): > 1000 nM
